For series [1], the system named is epidermal growth factor receptor (EGFR). The following applies: cell-free ELISA assay; cited from earlier work.
The test system of series [2] is human epidermal growth factor receptor-2 (HER2/ErbB-2). The conditions noted are these: cell-free ELISA assay; cited from earlier work.
In series [3] the test system is vascular endothelial growth factor receptor-1/fms-like tyrosine kinase-1 (VEGFR-1/Flt-1). The conditions noted are these: cell-free ELISA assay; cited from earlier work.
Series [4] is described as follows: Cytotoxicity assay. The following applies: human, NCI-H460 large cell lung carcinoma cells. It is filed as cell-based. A digest of the protocol: (§1)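 Cells were exposed continuously to the test compound for 72 h, then stained with sulforhodamine B. IC50 was the concentration that reduced staining by 50% relative to untreated controls. Positive controls were run alongside. MCF-7 came from a cancer-centre stock, NCI-H460 from ATCC, and SF-268 from the NCI Developmental Therapeutics Program.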

A short description of series [5]: Cytotoxicity assay. The series is classed as cell-based. The conditions noted are these: human, SF-268 astrocytoma cells. The method in brief:
as §1

The nature of series [6]: Cytotoxicity assay. It is filed as cell-based. The conditions noted are these: human, MCF-7 breast carcinoma cells. The method in brief: as §1
Series [7] deals with A549 (adenocarcinoma). The conditions noted are these: A549 human cell line; cited from earlier work.
Series [8] deals with HepG2 (hepatocellular carcinoma). The following applies: HepG2 human cell line; cited from earlier work.
In series [9] the test system is activated p65 subunits of NF-κB in the nucleus of HeLa cells. The experiment in a line: ELISA based NF-κB p65 inhibitory assay. The series is classed as cell-based, human. The following applies: for IC50: read-out: NF-κB inhibitory activity IC50 values, p65 binding, HeLa cells, ELISA. Background: ELISA stands for enzyme-linked immunosorbent assay.
Series [10] addresses EGFR tyrosine kinase (Homo sapiens, UniProt P00533). The series can be described thus: EGFR enzymatic assay. The conditions noted are these: read-out: EGFR inhibition IC50; luminescence kinase assay. The series is classed as biochemical.
Series [11] can be described thus: Cytotoxicity assay. It is filed as cell-based. The conditions noted are these: human.
Series [12] in a line: Cytotoxicity assay. It is filed as cell-based. The conditions noted are these: human. This is another data set of the same source.

Results on eight molecules are retold here after publication PMC3573876 (The Journal of antibiotics, 2012).

Usually IC50 stands for the point on the concentration scale where inhibition reaches its midpoint.

EGFR tyrosine kinase, sequence (P00533 25-1210): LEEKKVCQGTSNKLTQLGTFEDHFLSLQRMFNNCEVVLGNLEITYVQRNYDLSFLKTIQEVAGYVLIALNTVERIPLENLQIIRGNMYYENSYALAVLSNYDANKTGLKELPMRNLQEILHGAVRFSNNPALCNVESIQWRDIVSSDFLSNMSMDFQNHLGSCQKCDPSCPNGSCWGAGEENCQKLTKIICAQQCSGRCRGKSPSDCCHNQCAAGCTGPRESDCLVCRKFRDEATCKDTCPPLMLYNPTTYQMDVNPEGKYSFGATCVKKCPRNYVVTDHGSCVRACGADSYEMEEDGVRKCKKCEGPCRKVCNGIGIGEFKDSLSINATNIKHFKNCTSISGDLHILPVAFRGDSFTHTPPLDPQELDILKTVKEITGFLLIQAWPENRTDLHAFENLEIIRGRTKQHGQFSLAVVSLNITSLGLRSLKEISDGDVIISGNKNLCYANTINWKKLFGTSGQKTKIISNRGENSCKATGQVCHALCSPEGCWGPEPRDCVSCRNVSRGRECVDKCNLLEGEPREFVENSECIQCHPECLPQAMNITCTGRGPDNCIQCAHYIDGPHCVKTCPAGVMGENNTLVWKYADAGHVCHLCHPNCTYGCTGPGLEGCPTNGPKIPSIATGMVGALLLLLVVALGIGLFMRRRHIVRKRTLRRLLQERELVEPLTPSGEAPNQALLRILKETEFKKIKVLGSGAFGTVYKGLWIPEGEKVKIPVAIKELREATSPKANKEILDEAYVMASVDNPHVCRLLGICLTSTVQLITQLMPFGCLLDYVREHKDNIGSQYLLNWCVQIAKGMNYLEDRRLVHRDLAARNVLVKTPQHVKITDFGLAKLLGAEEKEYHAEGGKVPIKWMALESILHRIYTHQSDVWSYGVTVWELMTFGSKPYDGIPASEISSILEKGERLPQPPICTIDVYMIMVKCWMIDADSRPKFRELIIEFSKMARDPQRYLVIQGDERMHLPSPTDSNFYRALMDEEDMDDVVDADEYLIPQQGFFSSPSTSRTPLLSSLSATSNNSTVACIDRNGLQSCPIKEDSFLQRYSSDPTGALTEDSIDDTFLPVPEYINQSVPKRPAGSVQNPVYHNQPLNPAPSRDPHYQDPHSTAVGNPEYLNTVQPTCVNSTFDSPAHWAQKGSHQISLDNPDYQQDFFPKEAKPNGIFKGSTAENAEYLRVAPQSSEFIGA

For `CN1C(=O)[C@@]23C[C@]4([C@]56C[C@@]78SS[C@@](C)(C(=O)N7[C@H]5Nc5ccccc56)N(C)C8=O)c5ccccc5N[C@@H]4N2C(=O)[C@]1(C)SS3` [11,11′-Dideoxyverticillin], in series [1], the “Tyrosine kinase inhibitory activity, EGFR” value is “nM range”. Also, the “Tyrosine kinase inhibitory activity, HER2/ErbB-2” value in [2] is “µM range”. In addition, the “Tyrosine kinase inhibitory activity, VEGFR-1/Flt-1” value in series [3] was “nM range”.
In the case of `CC[C@@]1(O)C(=O)OCc2c1cc1n(c2=O)Cc2cc3ccccc3nc2-1` [Camptothecin], the IC50 at 72 h in series [4] worked out at 10 nM; in series [5] it was 10 nM; in series [6] it was 130 nM.
As to `CC[C@@]12SS[C@]3(C(=O)N1C)[C@@H](O)C1(C45c6ccccc6N[C@@H]4N4C(=O)[C@]6([C@@H](C)O)SS[C@]4(C(=O)N6C)[C@H]5O)c4ccccc4N[C@@H]1N3C2=O` (some centres unmarked) [Gliocladicillin C (4), gliocladicillin C], in series [7], the “Cytotoxic activity on A549” value is “high cytotoxic activity”. Besides, the “Cytotoxic activity on HepG2” value in series [8] is reported as “high cytotoxic activity”. In addition, the IC50 in [9] and in series [10] was above 10000 nM each time.
Turning to `CC(O)[C@@]12SS[C@]3(C(=O)N1C)[C@@H](O)[C@]1([C@@]45c6ccccc6N[C@@H]4N4C(=O)[C@]6(C)SS[C@]4(C(=O)N6C)[C@H]5O)c4ccccc4N[C@@H]1N3C2=O` (some centres unmarked) [Sch 52901 (2), Sch 52900], in series [9], the “NF-κB assay activity (in words)” value was “sub-micromolar range” and the IC50 was found to be 500 nM.
For the molecule `COC(=O)[C@H]1[C@@H](O)[C@@]2(O)c3c(OC)cc(O[C@@H]4O[C@@H]([C@H](O)CO)CO[C@H]4OC)cc3O[C@@]2(c2ccc(OC)cc2)[C@@H]1c1ccccc1` [Silvestrol], the IC50 in series [11] and in series [12] was 10 nM each time.
For `CN1C(=O)[C@]23SS[C@@]1(C)C(=O)N2[C@H]1Nc2ccccc2[C@@]1([C@@]12c4ccccc4N[C@@H]1N1C(=O)[C@@]4(C)SS[C@]1(C(=O)N4C)[C@H]2O)[C@@H]3O` [Verticillin A (3), verticillin A], in series [9], the “NF-κB assay activity (in words)” value is reported as “sub-micromolar range” and the IC50 stood at 100 nM. In addition, in series [10], the half-maximal inhibitory concentration (IC50) was above 10000 nM.
With `CC[C@@]12SS[C@]3(C(=O)N1C)[C@@H](O)[C@]1(C45c6ccccc6N[C@@H]4N4C(=O)[C@@]6(CC)SS[C@@]4(C(=O)N6C)[C@H]5O)c4ccccc4N[C@@H]1N3C2=O` (some centres unmarked) [Verticillin H (1), verticillin H], the IC50 in [9] and in series [10] was above 10000 nM in each case.
Sch 52901 [Sch 52900 (5)]: the half-maximal inhibitory concentration (IC50) in series [9] is above 10000 nM.
